Measurements: ChEMBL document CHEMBL4428050, “Design, Synthesis, and Biological Evaluation of Substituted Pyrimidines as Potential Phosphatidylinositol 3-Kinase (PI3K) Inhibitors” (J Med Chem, 2016)
Active and inactive are the calls of the source. No cut-off for these calls is given here.

What was measured:
[1] = Inhibition of PI3K p110alpha/p85 (unknown origin) using PIP2/ATP as substrate after 1 hr by kinase glo luminescent assay; parameters: species or system Homo sapiens
Method in brief: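 PI3K p110α activity read by Kinase-Glo Plus luminescence. IC50 is the mean of triplicate measurements.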

[2] = tested on: K562; assay: Antiproliferative activity against human K562 cells after 72 hrs by CCK8 assay; type: functional, cell-based
[3] = tested on: MOLT-4; assay: Antiproliferative activity against human MOLT4 cells after 72 hrs by CCK8 assay; type: functional, cell-based
[4] = tested on: U-937; assay: Antiproliferative activity against human U937 cells after 72 hrs by CCK8 assay; type: functional, cell-based
[5] = tested on: MCF7; assay: Antiproliferative activity against human MCF7 cells after 72 hrs by CCK8 assay; type: functional, cell-based
[6] = tested on: SK-BR-3; assay: Antiproliferative activity against human SK-BR-3 cells after 72 hrs by CCK8 assay; type: functional, cell-based; conditions: SK-BR-3, 72 h
[7] = tested on: DU-145; assay: Antiproliferative activity against human DU145 cells after 72 hrs by CCK8 assay; type: functional, cell-based
[8] = tested on: NCI-N87; assay: Antiproliferative activity against human NCI-N87 cells after 72 hrs by CCK8 assay; type: functional, cell-based
[9] = tested on: A-431; assay: Antiproliferative activity against human A431 cells after 72 hrs by CCK8 assay; type: functional, cell-based
[10] = tested on: A549; assay: Antiproliferative activity against human A549 cells after 72 hrs by CCK8 assay; type: functional, cell-based
[11] = tested on: PANC-1; assay: Antiproliferative activity against human PANC1 cells after 72 hrs by CCK8 assay; type: functional, cell-based
[12] = tested on: HeLa; assay: Antiproliferative activity against human HeLa cells after 72 hrs by CCK8 assay; type: functional, cell-based
[13] = tested on: HL-60; assay: Antiproliferative activity against human HL60 cells after 72 hrs by CCK8 assay; type: functional, cell-based; conditions: HL-60, 72 h
[14] = tested on: MDA-MB-231; assay: Antiproliferative activity against human MDA-MB-231 cells by WST8 assay; type: functional, cell-based
[15] = tested on: PC-3; assay: Antiproliferative activity against human PC3 cells after 72 hrs by CCK8 assay; type: functional, cell-based; conditions: PC-3, 72 h
[16] = tested on: BGC-823; assay: Antiproliferative activity against human BGC823 cells after 72 hrs by CCK8 assay; type: functional, cell-based
[17] = species on record: Homo sapiens; assay: Inhibition of PI3K in human U937 cells assessed as suppression of AKT phosphorylation at S473 after 24 hrs by Western blot analysis; type: cell-based
[18] = tested on: Bel-7402; assay: Antiproliferative activity against human Bel7402 cells after 72 hrs by CCK8 assay; type: functional, cell-based; conditions: Bel-7402, 72 h
[19] = tested on: Huh-7; assay: Antiproliferative activity against human HuH7 cells after 72 hrs by CCK8 assay; type: functional, cell-based; conditions: Huh-7, 72 h
[20] = tested on: SGC-7901; assay: Antiproliferative activity against human SGC7901 cells after 72 hrs by CCK8 assay; type: functional, cell-based; conditions: SGC-7901, 72 h
[21] = tested on: HT-1080; assay: Antiproliferative activity against human HT1080 cells after 72 hrs by CCK8 assay; type: functional, cell-based; conditions: HT-1080, 72 h

SMILES	IC50 [1] [µM]	IC50 ([2]; Homo sapiens, K562, 72 h) [µM]	IC50 ([3]; Homo sapiens, MOLT-4, 72 h) [µM]	IC50 ([4]; Homo sapiens, U-937, 72 h) [µM]	IC50 ([5]; Homo sapiens, MCF7, 72 h) [µM]	IC50 [6] [µM]	IC50 ([7]; Homo sapiens, DU-145, 72 h) [µM]	IC50 ([9]; Homo sapiens, A-431, 72 h) [µM]	IC50 ([10]; Homo sapiens, A549, 72 h) [µM]	IC50 ([11]; Homo sapiens, PANC-1, 72 h) [µM]	IC50 ([12]; Homo sapiens, HeLa, 72 h) [µM]	IC50 ([16]; Homo sapiens, BGC-823, 72 h) [µM]	also measured
Nc1cc(C(F)(F)F)c(-c2nc(N3CCOCC3)nc(N3C[C@@H]4OCCO[C@H]4C3)n2)cn1	0.038	24.5	2.08	5.53	9.29	3.67	1.08	32.2	9.5	7.64	> 100		IC50 ([8]; Homo sapiens, NCI-N87, 72 h): 2.77 µM; IC50 [13]: 4.85 µM; IC50 [14]: 11.9 µM; IC50 [15]: 6.24 µM
C[C@@H]1CN(c2cc(-c3cnc(N)cc3C(F)(F)F)nc(N3C[C@@H](C)O[C@@H](C)C3)n2)C[C@H](C)O1	> 10												
C[C@@H]1CN(c2nc(N3C[C@@H](C)O[C@@H](C)C3)c3ccc(-c4cnc(N)cc4C(F)(F)F)cc3n2)C[C@H](C)O1	> 10												
CS(=O)(=O)N1CCN(c2ccc(Nc3nc(-c4cnc(N)cc4C(F)(F)F)cc(N4CCOCC4)n3)cc2)CC1	0.031	11.2	1.11	2.39	4.97	1.63	6.71	5.9	5.46	2.36	> 100		IC50 ([8]; Homo sapiens, NCI-N87, 72 h): 1.29 µM; IC50 [13]: 0.94 µM; IC50 [14]: 5.36 µM; IC50 [15]: 7.49 µM
Nc1cc(C(F)(F)F)c(-c2cc(N3CCOCC3)nc(Nc3cccc(N4CCOCC4)c3)n2)cn1	0.118	14.9	4.07	10.4	16.5	6.53	0.99	11.5	4.57	8.52	> 100		IC50 ([8]; Homo sapiens, NCI-N87, 72 h): 4.66 µM; IC50 [13]: 4.34 µM; IC50 [14]: 7.28 µM; IC50 [15]: 2.21 µM
Nc1cc(C(F)(F)F)c(-c2cc(N3CCOCC3)nc(NCCN3CCOCC3)n2)cn1	0.568												
Nc1cc(C(F)(F)F)c(-c2cc(N3CCOCC3)nc(N3C[C@H]4OCCO[C@@H]4C3)n2)cn1	0.061	6.34	1.96	3.38	7.47	3.47	15		6.4		7.53	6.59	
C[C@@H]1CN(c2nc(-c3cnc(N)cc3C(F)(F)F)nc(N3C[C@@H]4OCCO[C@@H]4C3)n2)C[C@H](C)O1	> 10												
Nc1cc(C(F)(F)F)c(-c2cc(N3CCOCC3)nc(N3C[C@@H]4OCCO[C@H]4C3)n2)cn1	0.035					1.6							IC50 ([2]; k562): 2.56 µM; IC50 ([3]; molt-4): 0.97 µM; IC50 ([4]; u-937): 1.51 µM; IC50 ([5]; mcf7): 3.82 µM; IC50 ([7]; du-145): 4.86 µM; IC50 ([16]; bgc-823): 2.79 µM; IC50 ([10]; a549): 2.49 µM; IC50 ([12]; hela): 2.45 µM
Nc1cc(C(F)(F)F)c(-c2ccc3c(N4CCOCC4)nc(N4CCOCC4)nc3c2)cn1	> 10												
Nc1cc(C(F)(F)F)c(-c2cc(N3CCOCC3)nc(N3C[C@@H]4OCCO[C@H]4C3)n2)cn1 (racemic)													inhibition [17]: Active
Nc1cc(C(F)(F)F)c(-c2nc(N3CCOCC3)nc(N3C[C@H]4OCCO[C@@H]4C3)n2)cn1 (racemic)	0.032		1.21	3.05	8.15			> 10	4.03	6.23		9.57	IC50 ([2]; k562): > 10 µM; IC50 [18]: 5.9 µM; IC50 [19]: 5.66 µM; IC50 ([7]; du-145): 3.3 µM; IC50 ([8]; nci-n87): 0.77 µM; IC50 [20]: 4.46 µM; IC50 [21]: 10 µM; IC50 ([12]; hela): > 10 µM
C[C@@H]1CN(c2nc(-c3cnc(N)cc3C(F)(F)F)nc(N3C[C@@H](C)O[C@@H](C)C3)n2)C[C@H](C)O1	> 10												
C[C@@H]1CN(c2cc(-c3cnc(N)cc3C(F)(F)F)nc(N3CCOCC3)n2)C[C@H](C)O1	0.224												
C[C@@H]1CN(c2nc(-c3cnc(N)cc3C(F)(F)F)nc(N3C[C@H]4C[C@@H]3CO4)n2)C[C@H](C)O1	9.53												
Nc1ncc(-c2cc(N3CCOCC3)nc(N3C[C@H]4OCCO[C@@H]4C3)n2)cn1 (racemic)	0.128												
Nc1cc(C(F)(F)F)c(-c2cc(N3C[C@H]4OCCO[C@@H]4C3)nc(N3CCOCC3)n2)cn1 (racemic)	0.375	3.19	3.24	2.86	7.29		7.11	3.03	5.56	5.97	5.33	4.33	IC50 [18]: 6.43 µM; IC50 [19]: 6.29 µM; IC50 ([8]; Homo sapiens, NCI-N87, 72 h): 6.21 µM; IC50 [20]: 4.78 µM; IC50 [21]: 5.64 µM
Nc1cc(C(F)(F)F)c(-c2nc(N3CCOCC3)nc(N3C[C@H]4OCCO[C@@H]4C3)n2)cn1	0.068					4.27							IC50 ([2]; k562): 24.6 µM; IC50 ([3]; molt-4): 2.28 µM; IC50 ([4]; u-937): 4.03 µM; IC50 ([5]; mcf7): 7.32 µM; IC50 ([7]; du-145): 7.36 µM; IC50 ([8]; nci-n87): 3.9 µM; IC50 ([9]; a-431): 14.1 µM; IC50 ([10]; a549): 8.01 µM; IC50 ([11]; panc-1): 9.04 µM; IC50 ([12]; hela): > 100 µM; IC50 [13]: 2.7 µM; IC50 [14]: 15.1 µM; IC50 [15]: 5.63 µM
Nc1cc(C(F)(F)F)c(-c2cc(N3CCOCC3)nc(N3C[C@@H]4OCCO[C@@H]4C3)n2)cn1	0.117	1.75	2.51	1.76	4.95		4.81	2.55	4.98	3.67	4.31	4.57	IC50 [18]: 5.82 µM; IC50 [19]: 4.84 µM; IC50 ([8]; Homo sapiens, NCI-N87, 72 h): 1.97 µM; IC50 [20]: 3.75 µM; IC50 [21]: 4.84 µM
C[C@@H]1CN(c2cc(-c3cnc(N)cc3C(F)(F)F)nc(N3C[C@@H]4OCCO[C@@H]4C3)n2)C[C@H](C)O1	5.75												
Nc1cc(C(F)(F)F)c(-c2cc(N3CCOCC3)nc(N3C[C@H]4C[C@@H]3CO4)n2)cn1	0.06	2.4	1.14	0.72	2.54		2.38	1.79	3.05	2.78	1.76	2.44	IC50 [18]: 2.79 µM; IC50 [19]: 2.93 µM; IC50 ([8]; Homo sapiens, NCI-N87, 72 h): 1.41 µM; IC50 [20]: 2.3 µM; IC50 [21]: 2.72 µM
C[C@@H]1CN(c2nc(-c3cnc(N)cc3C(F)(F)F)cc(N3CCOCC3)n2)C[C@H](C)O1	0.091	2.68	0.42	0.57	1.41		1.41	2.29	1.89	1.38	1.81	1.41	IC50 [18]: 1.64 µM; IC50 [19]: 1.21 µM; IC50 ([8]; Homo sapiens, NCI-N87, 72 h): 0.52 µM; IC50 [20]: 1.24 µM; IC50 [21]: 1.98 µM
CC(/C=C/C(=O)NO)=C\[C@@H](C)C(=O)c1ccc(N(C)C)cc1 [TRICHOSTATIN]		0.12	0.02	0.04	0.07	0.05	0.06	0.18	0.05	0.1	0.09	0.07	IC50 [18]: 0.1 µM; IC50 [19]: 0.06 µM; IC50 ([8]; Homo sapiens, NCI-N87, 72 h): 0.06 µM; IC50 [20]: 0.03 µM; IC50 [21]: 0.08 µM
Nc1cc(C(F)(F)F)c(-c2cc(N3CCOCC3)nc(Nc3ccc(N4CCOCC4)cc3)n2)cn1	0.026	8.81	1.77	3.48	9.41	2.67	> 10		7.79		6.91	8.36	
CS(=O)(=O)N1CCN(c2nc(-c3cnc(N)cc3C(F)(F)F)cc(N3CCOCC3)n2)CC1	0.023	3.64	1.11	1.99	4.39	1.59	6.56		2.95		4.04	3.64	
Oc1cccc(-c2nc(N3CCOCC3)c3oc4ncccc4c3n2)c1 [PI-103]	0.0074												
Nc1cc(C(F)(F)F)c(-c2cc(N3C[C@@H]4OCCO[C@@H]4C3)nc(N3CCOCC3)n2)cn1	0.896	> 10					> 10						
